Screening data from PubChem BioAssay.
LYPLA2 inh: LYPLA2 inhibitors, primary screen, counter-screen for PME1 inhibitor project, biochemical, fluorescence polarization, FP-Rh probe ABPP | recombinant LYPLA2 | inhibition, % at 5.9 µM | 320,000 tested, 0.38% active | AID 2177, 2009;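 active = inhibition above the screen-wide mean plus 3 SD, limit set per campaign, cut at about 26% in these data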;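 also: 0% = LYPLA2 with DMSO and 100% = wells lacking LYPLA2 enzyme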
RBBP9 inhibitor: human RBBP9 inhibitors, primary screen, biochemical, fluorescence polarization, FP-Rh probe, HTS. Serine hydrolase RBBP9 (Homo sapiens), O75884. recombinant RBBP9. inhibition, % at 7.94 µM. 220,000 tested, 0.2% active;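 active = inhibition above the campaign mean of all tested compounds plus 3 SD, cut at about 14% in these data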;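 also: plate controls were DMSO wells with RBBP9 for no effect and wells lacking RBBP9 protein for full effect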
Target sequence (O75884 whole entry, looked up): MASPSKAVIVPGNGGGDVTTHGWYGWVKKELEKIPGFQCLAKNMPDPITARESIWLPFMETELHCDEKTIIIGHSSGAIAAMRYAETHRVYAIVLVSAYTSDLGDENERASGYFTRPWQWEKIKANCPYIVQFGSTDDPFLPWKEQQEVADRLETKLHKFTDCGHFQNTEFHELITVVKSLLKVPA
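System: RBBP9 protein / Buffer or medium: Tris/NaCl buffer pH 8.0 with 0.1% Pluronic / Probe or stimulus: Serine-hydrolase probe FP-Rh, 375 nM pre-mixing / Dosing: 7.94 µM single dose, 0.794% DMSO / Times: enzyme-compound preincubation 30 min, then probe labeling 45 min, 25 °C / Technique: fluorescence polarization (mP), excitation 525 nm, emission 598 nm / Replication: singlicate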
Fam108B inh: mouse Fam108B serine hydrolase inhibitors, primary screen, counter-screen for RBBP9 inhibitor project, biochemical, fluorescence polarization. recombinant Fam108B, FP-Rh probe fluorescence polarization. inhibition, % at 9.51 µM. 300,000 tested, 0.33% active;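 active = inhibition above the screen mean inhibition plus 3 SD, computed separately per campaign, cut at about 18% in these data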;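 also: inhibitors lower polarization as less probe binds the enzyme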
LYPLA1 counter: LYPLA1 inhibitors, primary screen, counter-screen for PME1 inhibitor project, biochemical, fluorescence polarization, FP-Rh probe ABPP; Acyl-protein thioesterase 1 (Homo sapiens), O75608; recombinant LYPLA1; inhibition, % at 5.9 µM; 320,000 tested, 0.16% active; AID 2174, 2009;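 active = inhibition above the mean of all tested compounds plus 3 SD, set per campaign, cut at about 14% in these data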;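 also: inhibitors block serine hydrolase probe labeling of LYPLA1 so polarization falls; 0% = enzyme with DMSO and 100% = wells lacking LYPLA1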
PME-1 primary: PME-1 inhibitors via competitive probe labeling, primary screen, biochemical, fluorescence polarization, FP-Rh probe, HTS; Protein phosphatase methylesterase 1 (Homo sapiens), Q9Y570; recombinant PME-1; inhibition, % at 5.9 µM; 320,000 tested, 0.53% active; AID 2130, 2009;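 active = inhibition above the campaign mean of all compounds plus 3 SD, cut at about 26% in these data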;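 also: competitive labeling of PME-1 active site by serine hydrolase directed probe; 0% = PME-1 with DMSO and 100% = wells lacking PME-1 enzyme; inhibitors block probe labeling so polarization falls and inhibition rises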
Target sequence (Q9Y570 whole entry, looked up): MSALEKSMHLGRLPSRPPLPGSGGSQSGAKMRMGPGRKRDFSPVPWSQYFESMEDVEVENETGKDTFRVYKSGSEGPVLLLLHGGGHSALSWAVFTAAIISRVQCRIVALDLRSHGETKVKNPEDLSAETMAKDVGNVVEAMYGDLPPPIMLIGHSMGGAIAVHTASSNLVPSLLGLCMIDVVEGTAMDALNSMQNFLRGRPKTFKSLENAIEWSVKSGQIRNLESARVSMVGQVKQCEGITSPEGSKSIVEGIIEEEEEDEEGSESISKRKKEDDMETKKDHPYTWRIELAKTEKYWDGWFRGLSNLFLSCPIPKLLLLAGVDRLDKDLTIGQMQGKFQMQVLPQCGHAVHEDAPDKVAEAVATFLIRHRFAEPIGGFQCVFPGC
LYPLA1 conf: LYPLA1 inhibitors, retest, confirmation, counter-screen for PME1 inhibitor project, biochemical, fluorescence polarization, FP-Rh probe ABPP; shares compounds with LYPLA1 counter; recombinant LYPLA1; inhibition, % at 5.9 µM; 480 tested, 69% active;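 active = mean inhibition across replicates above the hit cutoff set in the primary screen, cut at about 15% in these data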;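 also: loss of FP-Rh probe labeling of LYPLA1 seen as lower polarization; 0% = LYPLA1 with DMSO and 100% = wells lacking LYPLA1 enzyme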
* hit, by the source's call; . = not tested or not shown. Compounds with a hit are over-represented: about 0.99% of the library has one in this group of screens.

SMILES | LYPLA2 inh | RBBP9 inhibitor | Fam108B inh | LYPLA1 counter | PME-1 primary | LYPLA1 conf
Cc1ccc(NC(=O)COC(=O)C2CC3C=CC2C3)cc1S(=O)(=O)N1CCCCC1 (stereo not drawn) | 6 | -12 | -2 | 20* | 5 | 33*
CCOC(=O)c1c(NC(=O)CSc2ncnc3ccccc23)sc(C(C)=O)c1C | 5 | -9 | -1 | 16* | 4 | 8
Cc1cc(C)c2c(N)c(C(=O)Nc3nccs3)sc2n1 | 0 | -7 | 2 | 17* | 6 | 11
CC(=O)N1CCN(C(=O)COc2ccc(N(C)S(=O)(=O)c3cccs3)cc2)CC1 | 4 | 3 | -1 | 24* | 6 | -2
Cc1ccc(NC(=O)Cn2cnc3sc(C(=O)NCCN(C)C)c(C)c3c2=O)cc1Cl | . | -8 | . | . | . | .
CC1CCN(S(=O)(=O)c2ccc3c(c2)CC(C)N3C(=O)C2CCC2)CC1 (stereo not drawn) | 5 | . | 6 | 25* | 11 | 34*
COc1ccc(CCNC(=O)CN(CCc2ccccc2)S(C)(=O)=O)cc1OC | 2 | -9 | -3 | 22* | 0 | 3
Nc1ccc(N2CCOCC2)c2nonc12 | 70* | 3 | 9 | 70* | 25 | 1
CC1(OC(=O)c2ccco2)C(=O)C=C2C=C(C3CC3)OC=C2C1=O (stereo not drawn) | 23 | . | 14 | 21* | 20 | 15*
O=C(OCC(=O)N1CCN(C(=O)c2ccco2)CC1)c1ccc(Cl)cc1 | 5 | . | . | 0 | -3 | .
COc1cc(OC)c(OC)cc1/C=C1\Oc2cc(OCC(=O)N3Cc4ccccc4C[C@H]3C(=O)O)ccc2C1=O | -6 | . | 2 | 25* | -12 | 22*
O=C(CN1CCN(c2ccccn2)CC1)Nc1cc(C(F)(F)F)ccc1Cl | -5 | -8 | 7 | 54* | 10 | 55*
Cc1cc(C)n2[nH]c(=O)c(N=Nc3cccc(Cl)c3)c2n1 | 18 | 7 | 5 | 5 | 5 | .
CC1CN(c2ccc(Cl)cc2[N+](=O)[O-])CCN1S(C)(=O)=O (stereo not drawn) | -2 | 7 | 2 | 3 | -2 | .
COc1ccc(S(=O)(=O)N2CCN(Cc3cccc(F)c3)CC2)cc1 | 1 | . | -4 | 1 | -1 | .
COc1ccc(C(C(=O)NC(C)(C)C)N(C(=O)CCC(=O)Nc2cc(C)on2)c2ccccc2F)cc1 (stereo not drawn) | 2 | . | 0 | 15* | 2 | 1
Cc1nc(S/C(=C/c2ccc(-c3ccc(Cl)cc3)o2)C(=O)O)n[nH]1 | 3 | -1 | 10 | 20* | 19 | 19*
NC(=O)CN1CCN(c2cccc(Cl)c2)CC1 | -4 | -10 | 2 | -2 | 2 | .
CCOC(=O)C1CCN(S(=O)(=O)c2ccc3c(c2)CC(C)N3C(=O)C2CCC2)CC1 (stereo not drawn) | 3 | . | 3 | 16* | 0 | 24*
Cc1ccc(C(=O)Nc2cccc(C(=O)NC3CCCC3)c2)cc1 | 8 | . | 0 | -4 | -1 | .
CC(=O)CC(=O)Nc1ccc(Nc2ccccc2)cc1 | 10 | -17 | 5 | -2 | 4 | .
CNC(=O)COC(=O)c1cc2c(C)nn(-c3ccc(F)cc3)c2s1 | 3 | -11 | -3 | 2 | 0 | .
CCOc1cc(CN2CCCC(C(=O)c3cccc(C(F)(F)F)c3)C2)ccc1O (stereo not drawn) | -1 | -6 | -2 | 35* | 0 | 42*
O=C(COc1ccc(Cl)cc1)N1CCN(c2ccc([N+](=O)[O-])c(N3CCCCC3)c2)CC1 | 21 | -6 | 0 | 66* | 1 | 79*
CCN(c1ccccc1)S(=O)(=O)c1ccc(OC)c(NC(=O)CN(C)C)c1 | 4 | -1 | 0 | 15* | 1 | 7
SMILES | LYPLA2 inh | RBBP9 inhibitor | Fam108B inh | LYPLA1 counter | PME-1 primary | LYPLA1 conf
CCCC(=O)C1=C(O)C(C(=O)OC)C(C)(C)CC1=Nc1ccc(N)cc1 (stereo not drawn) | 1 | 1 | 1 | -3 | 0 | .
CCC(C)c1ccccc1NC(=O)C(C)N(C)Cc1cccc(OC)c1 (stereo not drawn) | 0 | 2 | -2 | -2 | 5 | .
CCCCCCCCC(NC(=O)c1ccc(C#N)cc1)C(=O)NCCC (stereo not drawn) | 22 | . | . | 4 | 2 | .
O=C(C1COc2ccccc2O1)N1CCN(c2ccccc2O)CC1 (stereo not drawn) | 2 | . | . | -2 | 10 | .
CCOc1ccccc1Oc1c(C)oc2c(CN3CCN(CCO)CC3)c(O)ccc2c1=O | -1 | -10 | 6 | 0 | 0 | .
COc1ccc(-c2nnc(Nc3nc4c(OC)cccc4s3)o2)cc1 | 18 | -1 | 1 | 17* | -27 | 41*
CC1(C)c2[nH]c3ccccc3c2C[C@@H]2C(=O)N(Cc3ccco3)C(=O)N21 | 1 | . | 15 | -1 | 9 | .
COc1ccc(C(=O)Oc2cccc(Nc3ncnc4ccccc34)c2)cc1OC | 6 | -15 | -4 | 16* | -7 | 15*
Cc1cc(NC(=O)c2ccccc2)ccc1NC(=O)Cc1ccccc1 | 6 | . | -10 | 1 | -7 | .
COC(=O)c1sc2cc(C(F)(F)F)cnc2c1-c1ccccc1 | 12 | 0 | 6 | 17* | -4 | 21*
CC(C)(C)c1cc[n+](-c2[nH]c(=O)sc2/C=N/N=C(\[O-])c2cccnc2)cc1 | 14 | . | 0 | -2 | 5 | .
CN=c1scc(-c2cccs2)n1/N=C/c1ccccc1O | 1 | 4 | 2 | -3 | 11 | .
O=C(c1cc2ccccc2oc1=O)N1CCN(c2ncccn2)CC1 | 7 | 3 | -2 | 0 | -7 | .
CSc1cccc(-n2ccc(=O)c(C)c2C)c1 | 1 | . | 12 | 2 | 0 | .
COCCNC(=O)C1CC(c2ccc(C(F)(F)F)cc2)=NO1 (stereo not drawn) | 6 | . | 3 | 0 | 6 | .
CC(NC(=O)CCc1ccccc1)c1ccc2c(c1)OCO2 (stereo not drawn) | 0 | . | -4 | 3 | 1 | .
CC(Sc1nc(N)cc(=O)[nH]1)C(=O)Nc1sc2c(c1C#N)CCCC2 (stereo not drawn) | 9 | -6 | -1 | 30* | 0 | 39*
COc1ccc(/C=C2/SC(=S)N(CCCC(=O)Nc3ccccc3C(=O)O)C2=O)cc1 | 22 | . | 2 | 20* | -3 | 19*
COc1cc([N+](=O)[O-])ccc1N1C(=O)C2C3C=CC(C4CC34)C2C1=O (stereo not drawn) | -1 | -3 | 2 | -6 | 4 | .
